Non-standard residues stand in square brackets, D forms with d. Residues, ends and D or L forms follow the SMILES beside them. ξ: configuration not given here. *: point of attachment. NHBn = c1ccc(CN*)cc1; ξA = CC(N)C(=O)O
Tests used:
Mus musculus [1] = test: Anticonvulsant against s.c. Metrazol-induced convulsions after 30 min.; type: functional
Procedure, shortened: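 Mice (male Carworth Farms No. 1) got ip doses of 30, 100 or 300 mg/kg (600 mg/kg for one agent), checked at 0.5 h. Pentylenetetrazole 85 mg/kg as a 0.5% solution was injected sc in the posterior midline, then the animal was watched for 30 min. Protection means no threshold seizure (clonic spasms lasting ≥5 s). Single animals per dose; scored 0–4 by dose level.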

Mus musculus [2] = species on record: Mus musculus; test: Anticonvulsant against maximal electroshock induced convulsions after 30 min.; type: functional
Procedure, shortened: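 Male Carworth Farms No. 1 mice, test agent given ip at 30, 100 and 300 mg/kg (one agent also at 600 mg/kg); read at 0.5 h. Electroshock via electrodes, with a drop of 0.9% saline in the eye first. Protection is abolition of the hind-limb tonic extension. One mouse per dose. Scored 0–4 by the lowest dose with noticeable activity.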

Mus musculus [3] = species on record: Mus musculus; test: Anticonvulsant activity was determined by rotarod toxicity test (neurologic toxicity) at an interval of 0.5 h; type: organism-based; conditions: in vivo
Procedure, shortened: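 Phase I screen in male Carworth Farms No. 1 mice, ip at 30, 100 and 300 mg/kg, read at 0.5 h. Four mice per dose on a 1-in. knurled rod at 6 rpm; neurotoxicity is failure to remain on it for 1 min. Scored 0–4: 0 = none at 600 mg/kg, then 1–4 = activity at 600, 300, 100 or 30 mg/kg.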

Mus musculus [4] = test: Anticonvulsant activity was determined by subcutaneous picrotoxin test (CD97=3.15 mg/kg) (Phase V Pharmacological Evaluation); type: functional; conditions: sc
Mus musculus [5] = species on record: Mus musculus; test: Anticonvulsant activity was determined by maximum-induced convulsions electroshock seizure test (Phase II Pharmacological Evaluation); type: functional
Mus musculus [6] = species on record: Mus musculus; test: Anticonvulsant activity was determined by maximum-induced convulsions electroshock seizure test (Phase IV Pharmacological Evaluation); type: functional
Mus musculus [7] = test: Anticonvulsant activity was determined by subcutaneous Metrazol-induced convulsions (sc MET)(Phase V Pharmacological Evaluation); type: functional
Procedure, shortened: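 Mice, normally eight per dose; Metrazol 85 mg/kg (CD97) as 0.5% solution sc in posterior midline. Animals isolated and observed 30 min; protection: no threshold seizure (a clonic spasm episode of at least 5 s).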

Mus musculus [8] = test: Anticonvulsant activity was determined by subcutaneous Metrazol-induced convulsions seizure test (Phase II Pharmacological Evaluation); type: functional; conditions: sc
Procedure, shortened: (§1)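 MES protection: hind-limb tonic extension abolished; saline drop in eye before electrodes. sc Met: pentylenetetrazole 85 mg/kg as 0.5% solution sc in posterior midline, 30 min observation; protection: no clonic spasm episode of at least 5 s. Rotarod toxicity: falling off a 1-in. rod at 6 rpm within 1 min. PI = TD50/MES ED50.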

Mus musculus [9] = test: Anticonvulsant activity was determined by subcutaneous Metrazol-induced convulsions seizure test (Phase IV Pharmacological Evaluation); type: functional; conditions: sc
Procedure, shortened: (§2)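 MES protection: hind-limb tonic extension abolished. sc Met: pentylenetetrazole 85 mg/kg as 0.5% solution sc, 30 min observation; protection: no threshold clonic seizure of 5 s or more. Toxicity: failing to stay 1 min on a 6 rpm rod. PI = TD50/MES ED50.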

Mus musculus [10] = test: Anticonvulsant activity was determined by subcutaneous bicuculline test (CD97=2.70 mg/kg) (Phase V Pharmacological Evaluation); type: functional; conditions: sc
[11] = Neurologic toxicity activity was determined by rotarod toxicity test (Phase II Pharmacological Evaluation); type: organism-based; conditions: mouse, in vivo
[12] = Neurologic toxicity activity was determined by rotarod toxicity test (Phase IV Pharmacological Evaluation); type: organism-based; conditions: mouse, in vivo
[13] = Protectivity index is the ratio of TD50 /MES ED50 from Phase-II evaluation; type: functional; procedure, shortened: as §1
[14] = Protectivity index is the ratio of TD50 /MES ED50 from Phase-IV evaluation; type: functional; procedure, shortened: as §2
Mus musculus [15] = test: Anticonvulsant activity was determined by subcutaneous pentylenetetrazole seizure test (Phase IV Pharmacological Evaluation); type: functional; conditions: sc; procedure, shortened: as §2
Mus musculus [16] = species on record: Mus musculus; test: Anticonvulsant activity was determined by maximum-induced convulsions electroshock seizure test (Phase III Pharmacological Evaluation); type: functional

| Structure (SMILES) | MET (Mus musculus [1]) | MES (Mus musculus [2]) | Toxicity (Mus musculus [3]) | other results |
| --- | --- | --- | --- | --- |
| CC(=O)NC(C(=O)NCc1ccccc1)C(C)C (stereo unspecified) | 0 | 2 | 0 |  |
| CCCC(CCC)C(=O)O [VALPROIC ACID] |  |  |  | ED50 (Mus musculus [4]): 387 mg/kg; ED50 (Mus musculus [5]): 272 mg/kg; ED50 (Mus musculus [6]): 665 mg/kg; ED50 (Mus musculus [7]): 149 mg/kg; ED50 (Mus musculus [8]): 149 mg/kg; ED50 (Mus musculus [9]): 388 mg/kg; ED50 (Mus musculus [10]): 360 mg/kg |
| CC(=O)NC(Cc1ccccc1)C(=O)NCc1ccccc1 (stereo unspecified) | 0 | 0 | 0 |  |
| CCC1(C)CC(=O)NC1=O (stereo unspecified) [ETHOSUXIMIDE] |  |  |  | ED50 (Mus musculus [4]): 243 mg/kg; ED50 (Mus musculus [7]): 130 mg/kg; ED50 (Mus musculus [8]): 130 mg/kg; ED50 (Mus musculus [9]): 192 mg/kg; ED50 (Mus musculus [10]): 459 mg/kg; TD50 [11]: 441 mg/kg; TD50 [12]: 879 mg/kg |
| CC(NC(=O)C(C)(C)C)C(=O)NCc1ccccc1 (stereo unspecified) | 2 | 2 | 0 |  |
| CC(=O)NC(C)C(=O)NC(c1ccccc1)c1ccccc1 (stereo unspecified) | 0 | 0 | 0 |  |
| CC(=O)NCC(=O)NC(C)C(=O)NCc1ccccc1 (stereo unspecified) (Ac-Gly-[ξA]-NHBn) | 0 | 0 | 0 |  |
| COc1cccc(CNC(=O)C(C)NC(C)=O)c1 (stereo unspecified) | 0 | 2 | 0 |  |
| CC(=O)NCC(C)C(=O)NCc1ccccc1 (stereo unspecified) | 0 | 2 | 0 |  |
| CC(=O)NCCC(=O)NCc1ccccc1 | 0 | 0 | 0 |  |
| CNC(=O)C(C)NC(C)=O (stereo unspecified) | 0 | 0 | 0 |  |
| CC(=O)NC(C)C(=O)NCC(=O)NCc1ccccc1 (stereo unspecified) (Ac-[ξA]-Gly-NHBn) | 0 | 0 | 0 |  |
| CC(=O)NC(C(=O)NCc1ccccc1)c1ccccc1 (stereo unspecified) | 0 | 4 | 2 | ED50 (Mus musculus [5]): 20.3 mg/kg; ED50 (Mus musculus [6]): 46.7 mg/kg; TD50 [11]: 96.9 mg/kg; TD50 [12]: 241 mg/kg; Protective Index [13]: 4.77; Protective Index [14]: 5.17 |
| CC(=O)NC(C)C(=O)NCc1cccc(F)c1 (stereo unspecified) | 0 | 3 | 0 | ED50 (Mus musculus [5]): 77.4 mg/kg; ED50 (Mus musculus [8]): 142 mg/kg; Protective Index [13]: > 6.46 |
| CC(=O)NC(C)C(=O)NCc1ccccc1 (stereo unspecified) | 0 | 3 | 1 | ED50 (Mus musculus [4]): 134 mg/kg; ED50 (Mus musculus [15]): 266 mg/kg; ED50 (Mus musculus [5]): 76.5 mg/kg; ED50 (Mus musculus [16]): 123 mg/kg; ED50 (Mus musculus [10]): 205 mg/kg; Protective Index [13]: 5.93; Protective Index [14]: > 8.15 |
| CC(=O)NCC(=O)NCc1ccccc1 | 0 | 2 | 2 |  |
| CC(=O)NC(C(=O)NCc1ccccc1)(c1ccccc1)c1ccccc1 | 0 | 0 | 0 |  |
| CC(C)C(=O)NC(C)C(=O)NCc1ccccc1 (stereo unspecified) | 0 | 0 | 0 |  |
| CSCCC(NC(C)=O)C(=O)NCc1ccccc1 (stereo unspecified) | 0 | 2 | 0 |  |

— ChEMBL document CHEMBL1123702, “Functionalized DL-amino acid derivatives. Potent new agents for the treatment of epilepsy” (J Med Chem, 1987)
